Experimental data taken from ChEMBL document CHEMBL4689842, “EUbOPEN Chemogenomics Library wave 1” (2021).
Values joined by “and” are separate entries in the source; they are usually repeats but may differ in a detail not shown here. Equal values may be shown once.

Test system: Fibroblast
Assay: Multiplex assay against human fibroblast
Format: toxicity, cell-based
In short: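 Phenotypes for tubulin, mitochondrial mass and membrane permeability are expressed as per cents of healthy-nucleus cells. Cells were stained live at seeding with Hoechst33342, BioTracker Green Microtubule Cytoskeleton Dye, MitoTracker Red and Annexin V Alexa Fluor 680, then imaged after compound addition on a CQ1 microscope at 37°C and 5% CO2. Machine-learning gating in CellPathfinder separated Hoechst high-intensity objects from normal cells, divided normal cells by nuclear state (healthy, pyknosed, fragmented) and divided pyknosed cells into mitotic or apoptotic.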

[1] = 12 h, 1 µM, compound concentration 1 uM, replicate 1
[2] = 12 h, 1 µM, compound concentration 1 uM, replicate 2
[3] = 12 h, 10 µM, compound concentration 10 uM, replicate 1
[4] = 12 h, 10 µM, compound concentration 10 uM, replicate 2
[5] = 24 h, 1 µM, compound concentration 1 uM, replicate 1
[6] = 24 h, 1 µM, compound concentration 1 uM, replicate 2
[7] = 24 h, 10 µM, compound concentration 10 uM, replicate 1
[8] = 24 h, 10 µM, compound concentration 10 uM, replicate 2
[9] = 48 h, 10 µM, compound concentration 10 uM, replicate 1
[10] = 48 h, 10 µM, compound concentration 10 uM, replicate 2

SMILES: CN[C@@H]1C[C@H]2O[C@@](C)([C@@H]1OC)n1c3ccccc3c3c4c(c5c6ccccc6n2c5c31)C(=O)NC4 [STAUROSPORINE]
- Population Apoptotic (%) [1]: 75%
- Population Fragmented Nuclei (%) [1]: 41%
- Population Healthy Nuclei (%) [1]: 14%
- Population Hoechst High Intensity Objects (%) [1]: 31%
- Population Membrane Permeable-Phenotype (%) [1]: 13%
- Population Mitochondria Different-Phenotype (%) [1]: 2%
- Population Mitotic Cells (%) [1]: 24%
- Population Normal (%) [1]: 68%
- Population Pyknosed Nuclei (%) [1]: 43%
- Population Tubulin-Different-Phenotype (%) [1]: 10%
- Population Apoptotic (%) [2]: 71%
- Population Fragmented Nuclei (%) [2]: 48%
- Population Healthy Nuclei (%) [2]: 19%
- Population Hoechst High Intensity Objects (%) [2]: 46%
- Population Membrane Permeable-Phenotype (%) [2]: 47%
- Population Mitochondria Different-Phenotype (%) [2]: 11%
- Population Mitotic Cells (%) [2]: 28%
- Population Normal (%) [2]: 53%
- Population Pyknosed Nuclei (%) [2]: 32%
- Population Tubulin-Different-Phenotype (%) [2]: 11%
- Population Apoptotic (%) [3]: 84% and 63% and 86%
- Population Fragmented Nuclei (%) [3]: 30% and 31% and 36%
- Population Healthy Nuclei (%) [3]: 9% and 21% and 10%
- Population Hoechst High Intensity Objects (%) [3]: 26% and 29% and 21%
- Population Mitochondria Different-Phenotype (%) [3]: 0% and 3% and 5%
- Population Mitotic Cells (%) [3]: 15% and 36% and 13%
- Population Normal (%) [3]: 73%
- Population Pyknosed Nuclei (%) [3]: 59% and 46% and 52%
- Population Tubulin-Different-Phenotype (%) [3]: 15% and 5%
- Population Apoptotic (%) [4]: 77% and 73%
- Population Fragmented Nuclei (%) [4]: 48% and 26% and 42%
- Population Healthy Nuclei (%) [4]: 14% and 15% and 12%
- Population Hoechst High Intensity Objects (%) [4]: 43% and 15%
- Population Mitotic Cells (%) [4]: 22% and 26%
- Population Normal (%) [4]: 56% and 84%
- Population Pyknosed Nuclei (%) [4]: 37% and 57% and 45%
- Population Apoptotic (%) [5]: 85%
- Population Fragmented Nuclei (%) [5]: 61%
- Population Healthy Nuclei (%) [5]: 2%
- Population Hoechst High Intensity Objects (%) [5]: 21%
- Population Membrane Permeable-Phenotype (%) [5]: 16%
- Population Mitochondria Different-Phenotype (%) [5]: 0%
- Population Mitotic Cells (%) [5]: 14%
- Population Pyknosed Nuclei (%) [5]: 35%
- Population Tubulin-Different-Phenotype (%) [5]: 16%
- Population Apoptotic (%) [6]: 74%
- Population Fragmented Nuclei (%) [6]: 58%
- Population Healthy Nuclei (%) [6]: 11%
- Population Hoechst High Intensity Objects (%) [6]: 34%
- Population Membrane Permeable-Phenotype (%) [6]: 30%
- Population Mitochondria Different-Phenotype (%) [6]: 10%
- Population Mitotic Cells (%) [6]: 25%
- Population Normal (%) [6]: 65%
- Population Pyknosed Nuclei (%) [6]: 30%
- Population Tubulin-Different-Phenotype (%) [6]: 0%
- Population Apoptotic (%) [7]: 92% and 84% and 87%
- Population Fragmented Nuclei (%) [7]: 51% and 58% and 59%
- Population Healthy Nuclei (%) [7]: 6% and 7%
- Population Hoechst High Intensity Objects (%) [7]: 18% and 20% and 22%
- Population Membrane Permeable-Phenotype (%) [7]: 30% and 25% and 11%
- Population Mitochondria Different-Phenotype (%) [7]: 0% and 3%
- Population Mitotic Cells (%) [7]: 7% and 15% and 12%
- Population Normal (%) [7]: 81% and 79% and 77%
- Population Pyknosed Nuclei (%) [7]: 41% and 34%
- Population Apoptotic (%) [8]: 72% and 88% and 77%
- Population Healthy Nuclei (%) [8]: 20% and 46% and 37%
- Population Hoechst High Intensity Objects (%) [8]: 38% and 27% and 26%
- Population Membrane Permeable-Phenotype (%) [8]: 47% and 100% and 92%
- Population Mitotic Cells (%) [8]: 27% and 11% and 22%
- Population Normal (%) [8]: 61% and 72% and 73%
- Population Pyknosed Nuclei (%) [8]: 26% and 36% and 38%
- Population Apoptotic (%) [9]: 88% and 84%
- Population Fragmented Nuclei (%) [9]: 60% and 64%
- Population Healthy Nuclei (%) [9]: 14% and 23%
- Population Hoechst High Intensity Objects (%) [9]: 34% and 36%
- Population Membrane Permeable-Phenotype (%) [9]: 40% and 37%
- Population Mitochondria Different-Phenotype (%) [9]: 6% and 16%
- Population Mitotic Cells (%) [9]: 11% and 15%
- Population Normal (%) [9]: 65% and 63%
- Population Pyknosed Nuclei (%) [9]: 25% and 12%
- Population Tubulin-Different-Phenotype (%) [9]: 53% and 54%
- Population Apoptotic (%) [10]: 91% and 83%
- Population Fragmented Nuclei (%) [10]: 79% and 82%
- Population Healthy Nuclei (%) [10]: 10% and 8%
- Population Hoechst High Intensity Objects (%) [10]: 44% and 33%
- Population Membrane Permeable-Phenotype (%) [10]: 33% and 58%
- Population Mitochondria Different-Phenotype (%) [10]: 8% and 0%
- Population Mitotic Cells (%) [10]: 8% and 16%
- Population Normal (%) [10]: 55% and 66%
- Population Pyknosed Nuclei (%) [10]: 10% and 8%
- Population Tubulin-Different-Phenotype (%) [10]: 58% and 66%

SMILES: Cl.O=C(c1ccc(Nc2nccc(-c3cc4ccccc4s3)n2)cc1)N1CCC(N2CCCC2)CC1
- Population Apoptotic (%) [1]: 84%
- Population Fragmented Nuclei (%) [1]: 42%
- Population Healthy Nuclei (%) [1]: 48%
- Population Hoechst High Intensity Objects (%) [1]: 21%
- Population Membrane Permeable-Phenotype (%) [1]: 4%
- Population Mitochondria Different-Phenotype (%) [1]: 10%
- Population Mitotic Cells (%) [1]: 15%
- Population Normal (%) [1]: 78%
- Population Pyknosed Nuclei (%) [1]: 9%
- Population Tubulin-Different-Phenotype (%) [1]: 14%
- Total Cell Count [1]: 260
- Population Apoptotic (%) [2]: 55%
- Population Fragmented Nuclei (%) [2]: 53%
- Population Healthy Nuclei (%) [2]: 32%
- Population Hoechst High Intensity Objects (%) [2]: 36%
- Population Membrane Permeable-Phenotype (%) [2]: 0%
- Population Mitochondria Different-Phenotype (%) [2]: 9%
- Population Mitotic Cells (%) [2]: 44%
- Population Normal (%) [2]: 63%
- Population Pyknosed Nuclei (%) [2]: 13%
- Total Cell Count [2]: 102
- Population Apoptotic (%) [3]: 73% and 44%
- Population Fragmented Nuclei (%) [3]: 31% and 33%
- Population Healthy Nuclei (%) [3]: 16% and 12%
- Population Hoechst High Intensity Objects (%) [3]: 19% and 12%
- Population Mitochondria Different-Phenotype (%) [3]: 26% and 36%
- Population Mitotic Cells (%) [3]: 26% and 55%
- Population Normal (%) [3]: 80% and 87%
- Population Pyknosed Nuclei (%) [3]: 52% and 53%
- Population Tubulin-Different-Phenotype (%) [3]: 66% and 53%
- Total Cell Count [3]: 115 and 265
- Population Apoptotic (%) [4]: 93% and 82%
- Population Fragmented Nuclei (%) [4]: 35% and 54%
- Population Healthy Nuclei (%) [4]: 7% and 10%
- Population Hoechst High Intensity Objects (%) [4]: 21% and 38%
- Population Membrane Permeable-Phenotype (%) [4]: 50% and 42%
- Population Mitochondria Different-Phenotype (%) [4]: 100% and 57%
- Population Mitotic Cells (%) [4]: 6% and 17%
- Population Normal (%) [4]: 78% and 61%
- Population Pyknosed Nuclei (%) [4]: 57% and 34%
- Population Tubulin-Different-Phenotype (%) [4]: 100% and 57%
- Total Cell Count [4]: 73 and 108
- Population Apoptotic (%) [5]: 76%
- Population Fragmented Nuclei (%) [5]: 44%
- Population Healthy Nuclei (%) [5]: 47%
- Population Hoechst High Intensity Objects (%) [5]: 23%
- Population Membrane Permeable-Phenotype (%) [5]: 4%
- Population Mitochondria Different-Phenotype (%) [5]: 3%
- Population Mitotic Cells (%) [5]: 23%
- Population Normal (%) [5]: 76%
- Population Pyknosed Nuclei (%) [5]: 8%
- Population Tubulin-Different-Phenotype (%) [5]: 10%
- Total Cell Count [5]: 340
- Population Apoptotic (%) [6]: 0%
- Population Fragmented Nuclei (%) [6]: 60%
- Population Healthy Nuclei (%) [6]: 34%
- Population Hoechst High Intensity Objects (%) [6]: 32%
- Population Membrane Permeable-Phenotype (%) [6]: 8%
- Population Mitochondria Different-Phenotype (%) [6]: 20%
- Population Mitotic Cells (%) [6]: 100%
- Population Normal (%) [6]: 67%
- Population Pyknosed Nuclei (%) [6]: 5%
- Population Tubulin-Different-Phenotype (%) [6]: 32%
- Total Cell Count [6]: 108
- Population Apoptotic (%) [7]: 71%
- Population Fragmented Nuclei (%) [7]: 43% and 48%
- Population Hoechst High Intensity Objects (%) [7]: 16% and 20%
- Population Membrane Permeable-Phenotype (%) [7]: 33% and 14%
- Population Mitochondria Different-Phenotype (%) [7]: 22% and 14%
- Population Mitotic Cells (%) [7]: 28%
- Population Normal (%) [7]: 83% and 79%
- Population Pyknosed Nuclei (%) [7]: 46% and 48%
- Population Tubulin-Different-Phenotype (%) [7]: 66% and 71%
- Total Cell Count [7]: 112 and 297
- Population Apoptotic (%) [8]: 88% and 100%
- Population Fragmented Nuclei (%) [8]: 66% and 26%
- Population Hoechst High Intensity Objects (%) [8]: 45% and 31%
- Population Membrane Permeable-Phenotype (%) [8]: 50% and 100%
- Population Mitotic Cells (%) [8]: 11% and 0%
- Population Normal (%) [8]: 54% and 68%
- Population Pyknosed Nuclei (%) [8]: 29% and 58%
- Population Tubulin-Different-Phenotype (%) [8]: 50% and 87%
- Total Cell Count [8]: 105 and 76
- Population Apoptotic (%) [9]: 91%
- Population Fragmented Nuclei (%) [9]: 55%
- Population Healthy Nuclei (%) [9]: 24%
- Population Hoechst High Intensity Objects (%) [9]: 49%
- Population Membrane Permeable-Phenotype (%) [9]: 33%
- Population Mitochondria Different-Phenotype (%) [9]: 33%
- Population Mitotic Cells (%) [9]: 8%
- Population Normal (%) [9]: 50%
- Population Pyknosed Nuclei (%) [9]: 19%
- Population Tubulin-Different-Phenotype (%) [9]: 66%
- Total Cell Count [9]: 120
- Population Apoptotic (%) [10]: 50%
- Population Fragmented Nuclei (%) [10]: 78%
- Population Healthy Nuclei (%) [10]: 17%
- Population Hoechst High Intensity Objects (%) [10]: 50%
- Population Membrane Permeable-Phenotype (%) [10]: 62%
- Population Mitochondria Different-Phenotype (%) [10]: 12%
- Population Mitotic Cells (%) [10]: 50%
- Population Normal (%) [10]: 49%
- Population Pyknosed Nuclei (%) [10]: 4%
- Population Tubulin-Different-Phenotype (%) [10]: 62%
- Total Cell Count [10]: 93
